Reference: ChEMBL document CHEMBL1124144, “Electrophysiologic and antiarrhythmic activities of 4-amino-N-[2-(diethylamino)ethyl]-3,5-dimethylbenzamide, a sterically hindered procainamide analogue” (1988)

Columns and labels:
Canis familiaris [1] = organism: Canis familiaris; test: Percent change of action potential duration at 3 x 10e-4 M, measured at 95% repolarization in Canine Purkinje fibers; format: functional, Canis lupus familiaris, Purkinje fiber
How it was run: (§1)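 Canine Purkinje fibres superfused with Tyrode's solution (K+ 4.0, Mg2+ 1.0, Ca2+ 4.0, HCO3- 18.0, glucose 5.5 mM), paced at 1000 ms cycle length with 0.5-ms pulses at 1.5× threshold. Transmembrane potentials were recorded with 3 M KCl microelectrodes. Drug was added to the superfusate at 3 × 10^-4 M final and read at stable effect (~30 min). Each cell served as its own control. Values are mean ± SEM, four or five experiments, five tissues per drug from different dogs. Compared by ANOVA/Fisher's LSD.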

Canis familiaris [2] = test: Percent change in maximal upstroke velocity when 3*10e-4 M compound was administered in Canine Purkinje fibers; format: functional; conditions: Canis lupus familiaris; Purkinje fiber; how it was run: as §1
Canis familiaris [3] = test: Maximal upstroke velocity when 3*10e-4 M compound was administered in Canine Purkinje fibers; format: functional; conditions: Canis lupus familiaris; Purkinje fiber; how it was run: as §1
Canis familiaris [4] = test: Resting potential when no compound was administered in Canine Purkinje fibers; format: functional, Canis lupus familiaris, Purkinje fiber; how it was run: as §1
Canis familiaris [5] = organism: Canis familiaris; test: Amplitude at 3 x 10e-4 M concentration in Canine Purkinje fibers; format: functional, Canis lupus familiaris, Purkinje fiber; how it was run: as §1
Canis familiaris [6] = organism: Canis familiaris; test: Percent change of action potential duration at 3 x 10e-4 M, measured at 70% repolarization; format: functional, Canis lupus familiaris; how it was run: as §1
Canis familiaris [7] = test: Action potential duration when no compound was administered in Canine Purkinje fibers measured at 95% repolarization; format: functional, Canis lupus familiaris, Purkinje fiber; how it was run: as §1
Canis familiaris [8] = test: Effect on ouabain-induced arrhythmias in pentobarbital anesthetized dogs; format: functional, Canis lupus familiaris
How it was run: (§2)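 Male beagles (12–15 kg) were given pentobarbital 35 mg/kg iv plus 5 mg/kg 15 min later. Ouabain went into the cephalic vein at 50 µg/kg, then 10 µg/kg every 15 min (extra 5 µg/kg if needed) until arrhythmia was sustained. After 30 min of arrhythmia, drug in water was infused iv at 200 µg/kg/min, raised to 500 µg/kg/min after 10 min, until conversion to sinus rhythm. n = 5.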

Canis familiaris [9] = organism: Canis familiaris; test: Percent change of effective refractory period at 3 x 10e-4 M, in Canine Purkinje fibers; format: functional, Canis lupus familiaris, Purkinje fiber; how it was run: as §1
Canis familiaris [10] = organism: Canis familiaris; test: Action potential duration at 3 x 10e-4 M measured at 70% repolarization; format: functional, Canis lupus familiaris; how it was run: as §1
Canis familiaris [11] = test: Action potential duration when no compound was administered in Canine Purkinje fibers measured at 70% repolarization; format: functional, Canis lupus familiaris, Purkinje fiber; how it was run: as §1
Canis familiaris [12] = test: Amplitude when no compound was administered in Canine Purkinje fibers; format: functional, Canis lupus familiaris, Purkinje fiber; how it was run: as §1
Rattus norvegicus [13] = test: Plasma concentration in rat 30 minutes after administration at a dose of 25 mg/kg; format: functional, organism-based; set-up: dose 25 mg/kg
How it was run: (§3)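 Fischer 344 rats were given 25 mg/kg in water iv via the jugular vein, three per group. Plasma was taken by cardiac puncture at set times. Parent drug and N-acetyl metabolite were quantified by GC with a nitrogen-phosphorus detector after alkaline extraction with an internal standard. The assay was linear 1–10 µg/mL. Values are mean ± SEM.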

Canis familiaris [14] = organism: Canis familiaris; test: Percent change of amplitude at 3 x 10e-4 M concentration in Canine Purkinje fibers; format: functional, Canis lupus familiaris, Purkinje fiber; how it was run: as §1
Canis familiaris [15] = organism: Canis familiaris; test: Effective refractory period at 3 x 10e-4 M in Canine Purkinje fibers; format: functional, Canis lupus familiaris, Purkinje fiber; how it was run: as §1
Canis familiaris [16] = test: Maximal upstroke velocity when no compound was administered in Canine Purkinje fibers; format: functional; conditions: Canis lupus familiaris; Purkinje fiber; how it was run: as §1
Canis familiaris [17] = organism: Canis familiaris; test: Resting potential at 3 x 10e-4 M in Canine Purkinje fibers; format: functional, Canis lupus familiaris, Purkinje fiber; how it was run: as §1
Canis lupus familiaris [18] = organism: Canis lupus familiaris; test: (§4) Sodium channel inactivating potency at 3*10e-4 M; format: functional
How it was run: (§5)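 Recovery from sodium-channel inactivation in paced canine Purkinje fibres: a premature S2 stimulus was given immediately after full repolarization. It was expressed as the ratio of premature to paced action potential rate of rise. Drug was present at 3 × 10^-4 M final, read after ~30 min. Each cell was its own control. Values are mean ± SEM, four or five experiments.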

Canis familiaris [19] = test: Effect on conversion dose required for arrhythmias in pentobarbital anesthetized dogs; format: functional, Canis lupus familiaris; how it was run: as §2
Canis lupus familiaris [20] = organism: Canis lupus familiaris; test: Sodium channel inactivating potency in the absence of compound (control); format: functional; how it was run: as §5
Rattus norvegicus [21] = test: Plasma concentration in rat 4 hr after administration at a dose of 25 mg/kg; format: functional, organism-based; set-up: dose 25 mg/kg; how it was run: as §3
Canis familiaris [22] = organism: Canis familiaris; test: Percent change of resting potential at 3 x 10e-4 M in Canine Purkinje fibers; format: functional, Canis lupus familiaris, Purkinje fiber; how it was run: as §1
Canis familiaris [23] = test: Effective refractory period when no compound was administered in Canine Purkinje fibers; format: functional, Canis lupus familiaris, Purkinje fiber; how it was run: as §1
Rattus norvegicus [24] = test: Plasma concentration in rat 2 hr after administration at a dose of 25 mg/kg; format: functional, organism-based; set-up: dose 25 mg/kg; how it was run: as §3
Canis familiaris [25] = organism: Canis familiaris; test: Action potential duration at 3 x 10e-4 M measured at 95% repolarization in Canine Purkinje fibers; format: functional, Canis lupus familiaris, Purkinje fiber; how it was run: as §1
Canis lupus familiaris [26] = organism: Canis lupus familiaris; test: as §4; format: functional; how it was run: as §5; remark: listed apart in the source

Row | SMILES | APD95 (Canis familiaris [1]) | Vmax (Canis familiaris [2]) | Vmax (Canis familiaris [3]) | Resting potential (Canis familiaris [4]) | Amplitude (Canis familiaris [5]) | APD70 (Canis familiaris [6]) | APD95 (Canis familiaris [7]) | Ouabain dose (Canis familiaris [8]) | ERP (Canis familiaris [9]) | APD70 (Canis familiaris [10]) | APD70 (Canis familiaris [11]) | Amplitude (Canis familiaris [12]) | Amplitude (Canis familiaris [14]) | ERP (Canis familiaris [15]) | Vmax (Canis familiaris [16]) | Resting potential (Canis familiaris [17]) | Na+ inactivation (Canis lupus familiaris [18]) | Conversion dose (Canis familiaris [19]) | Na+ inactivation (Canis lupus familiaris [20]) | Resting potential (Canis familiaris [22]) | other results
1 | CCN(CC)CCNC(=O)c1ccc(N)cc1 [PROCAINAMIDE] | 5% | -31% | 345 V s-1 | -93 mV | 119 mV | 1% | 347 ms | 0.068 mg/kg | 6% | 284 ms | 285 ms | 127 mV | -7% | 321 ms | 501 V s-1 | -91 mV | 0.96 | 19 mg/kg | 1 | -2% | Plasma concentration (Rattus norvegicus [13]): 2.29 µg/mL; Na+ inactivation change (Canis lupus familiaris [18]): -3%; Plasma concentration (Rattus norvegicus [21]): 2.3 µg/mL; ERP (Canis familiaris [23]): 308 ms; Plasma concentration (Rattus norvegicus [24]): 0.36 µg/mL; APD95 (Canis familiaris [25]): 361 ms
2 | CCN(CC)CCNC(=O)c1ccc(N)c(C)c1 | -7% | -39% | 282 V s-1 | -89 mV | 114 mV | -16% | 363 ms | 0.065 mg/kg | -6% | 244 ms | 292 ms | 129 mV | -12% | 283 ms | 462 V s-1 | -85 mV | 0.88 | 18.3 mg/kg | 0.96 | -4% | Na+ inactivation (Canis lupus familiaris [26]): -9%; ERP (Canis familiaris [23]): 303 ms; APD95 (Canis familiaris [25]): 336 ms
3 | CCN(CC)CCNC(=O)c1cc(C)c(N)c(C)c1 | -17% | -38% | 387 V s-1 | -92 mV | 117 mV | -37% | 426 ms | 0.069 mg/kg | -18% | 227 ms | 363 ms | 131 mV | -11% | 282 ms | 632 V s-1 | -81 mV | 0.91 | 14.3 mg/kg | 0.99 | -12% | Na+ inactivation (Canis lupus familiaris [26]): -7%; ERP (Canis familiaris [23]): 351 ms; APD95 (Canis familiaris [25]): 353 ms
